According to article PMC7114156 (Antiviral Research, 2009):
Marks after values point to notes of the source that are not given here.

How the values were obtained:
[1] = test system: W12 cells; experiment: mRNA measurement by RT-qPCR in W12 cells; assay type: cell-based, human
Summary of the method: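 RNA was taken 0, 24 and 48 h after adding test compound; W12 cells were grown in 75 cm² flasks and washed in chilled PBS. 546 Pathway Set genes were run in quadruplicate by RT-qPCR: 10 μl reactions, primers 900 nM, probes 100 nM final. Ct was normalised to GAPDH, with dCt = Ct(control) − Ct(treated) and a two-sided t-test. Fold change was F = 2^dCt where p ≤ 0.05.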

[2] = test system: adenovirus type 5; experiment: Adenovirus assay: adenovirus-5 replication in HFF cells, viral DNA by qPCR; assay type: cell-based; conditions: Ad5 in HFF cells, MOI 3, 72 h
[3] = Bone marrow toxicity assay, granulocyte/macrophage progenitors; assay type: cell-based; conditions: human, granulocyte/macrophage bone marrow progenitor cells
[4] = test system: HSV-1; experiment: HSV-1 infection in Vero cells; assay type: cell-based
[5] = test system: Jurkat; experiment: Growth of Jurkat, MTS; assay type: cell-based, human; conditions: 72 h
Summary of the method: (§1)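 Cells were plated in 96-well plates in medium holding serial dilutions of test compound, 1 nM to 10 μM, with DMSO ≤1% (v/v) final. Growth was read by MTS after 72 h at 37 °C: 2 h with reagent plus phenazine methosulfate, then A490. K and Imax came from a fit to a modified Hill equation. Vero cells are African Green monkey.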

[6] = Growth of activated primary CD4 T cells, CTG; assay type: cell-based; conditions: human, CC50, host primary cell growth
[7] = test system: U937; experiment: Growth of U937, MTS; assay type: cell-based, human
Summary of the method: as §1

[8] = Growth of resting CD4 T cells, CTG; assay type: cell-based; conditions: human
Summary of the method: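 Primary cells were plated in 96-well plates with serial dilutions of test compound, 3 nM to 100 μM, for 72 h at 37 °C. Read-out was CTG for resting B and CD4 T cells and MTS for PBMC, WI38 and HUVEC. Purity was 90–95% for B cells and 97% for CD4 cells. Activated PBMCs were stimulated with phytohemagglutinin plus IL2.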

[9] = test system: cell lines immortalized by non-viral transformation events; experiment: Growth of cell lines immortalized by non-viral transformation events; assay type: cell-based; conditions: Homo sapiens, read-out: Median effect concentrations, range
Summary of the method: as §1

[10] = W12 cells, 100 nM, 24 h, not significantly different from 1
[11] = W12 cells, 100 nM, 48 h, not significantly different from 1

O=C(N[C@@H]1CCCc2c1[nH]c1ccc(Cl)cc21)c1ccccn1 [GSK983, N-[(1R)-6-Chloro-2,3,4,9-tetrahydro-1H-carbazol-1-yl]-2-pyridinecarboxamide]
Fold increase due to GSK983, CPT1B mRNA ([1]; W12 cells, 100 nM, 24 h): 3.2 fold | Fold increase due to GSK983, CSF2 mRNA ([1]; W12 cells, 100 nM, 24 h): 3.7 fold | Fold increase due to GSK983, DCN mRNA ([1]; W12 cells, 100 nM, 24 h): 2.3 fold | Fold increase due to GSK983, DMPK mRNA ([1]; W12 cells, 100 nM, 24 h): 2.9 fold | Fold increase due to GSK983, FMOD mRNA ([1]; W12 cells, 100 nM, 24 h): 1.7 fold | Fold increase due to GSK983, IFI6 mRNA ([1]; W12 cells, 100 nM, 24 h): 2.3 fold | Fold increase due to GSK983, IFI16 mRNA ([1]; W12 cells, 100 nM, 24 h): 1.3 fold | Fold increase due to GSK983, IFI44 mRNA ([1]; W12 cells, 100 nM, 24 h): 2.9 fold | Fold increase due to GSK983, IFIT1 mRNA ([1]; W12 cells, 100 nM, 24 h): 5.5 fold | Fold increase due to GSK983, IL6 mRNA ([1]; W12 cells, 100 nM, 24 h): 3.8 fold | Fold increase due to GSK983, IL8 mRNA ([1]; W12 cells, 100 nM, 24 h): 2.1 fold | Fold increase due to GSK983, IRF3 mRNA ([1]; W12 cells, 100 nM, 24 h): 1.5 fold | Fold increase due to GSK983, IRF9 mRNA ([1]; W12 cells, 100 nM, 24 h): 1.6 fold | Fold increase due to GSK983, ISG15 mRNA ([1]; W12 cells, 100 nM, 24 h): 4.3 fold | Fold increase due to GSK983, LRP1 mRNA ([1]; W12 cells, 100 nM, 24 h): 3.7 fold | Fold increase due to GSK983, NR1H3 mRNA ([1]; W12 cells, 100 nM, 24 h): 6.8 fold | Fold increase due to GSK983, OAS1 mRNA ([1]; W12 cells, 100 nM, 24 h): 2.2 fold | Fold increase due to GSK983, OAS2 mRNA ([1]; W12 cells, 100 nM, 24 h): 1.9 fold | Fold increase due to GSK983, OASL mRNA ([1]; W12 cells, 100 nM, 24 h): 6.7 fold | Fold increase due to GSK983, TLR5 mRNA ([1]; W12 cells, 100 nM, 24 h): 2.4 fold | Fold increase due to GSK983, TNFSF10 mRNA ([1]; W12 cells, 100 nM, 24 h): 4.3 fold | Fold increase due to GSK983, ERN2 mRNA [1, 10]: 1.7 ^b fold | Fold increase due to GSK983, LIFR mRNA [1, 10]: 1.3 ^b fold | Fold increase due to GSK983, SNAP25 mRNA [1, 10]: 1.7 ^b fold | Fold increase due to GSK983, CCL5 mRNA ([1]; W12 cells, 100 nM, 48 h): 47.4 fold | Fold increase due to GSK983, CEL mRNA ([1]; W12 cells, 100 nM, 48 h): 10.6 fold | Fold increase due to GSK983, COL10A1 mRNA ([1]; W12 cells, 100 nM, 48 h): 2.4 fold | Fold increase due to GSK983, CPT1B mRNA ([1]; W12 cells, 100 nM, 48 h): 6.4 fold | Fold increase due to GSK983, CSF2 mRNA ([1]; W12 cells, 100 nM, 48 h): 4.9 fold | Fold increase due to GSK983, DCN mRNA ([1]; W12 cells, 100 nM, 48 h): 15.4 fold | Fold increase due to GSK983, DMPK mRNA ([1]; W12 cells, 100 nM, 48 h): 4.1 fold | Fold increase due to GSK983, ERN2 mRNA ([1]; W12 cells, 100 nM, 48 h): 2.8 fold | Fold increase due to GSK983, FMOD mRNA ([1]; W12 cells, 100 nM, 48 h): 2.5 fold | Fold increase due to GSK983, IFI6 mRNA ([1]; W12 cells, 100 nM, 48 h): 7.3 fold | Fold increase due to GSK983, IFIT1 mRNA ([1]; W12 cells, 100 nM, 48 h): 5.5 fold | Fold increase due to GSK983, IL6 mRNA ([1]; W12 cells, 100 nM, 48 h): 10.2 fold | Fold increase due to GSK983, IL8 mRNA ([1]; W12 cells, 100 nM, 48 h): 2.3 fold | Fold increase due to GSK983, ISG15 mRNA ([1]; W12 cells, 100 nM, 48 h): 9.3 fold | Fold increase due to GSK983, LIFR mRNA ([1]; W12 cells, 100 nM, 48 h): 2.2 fold | Fold increase due to GSK983, LRP1 mRNA ([1]; W12 cells, 100 nM, 48 h): 3.5 fold | Fold increase due to GSK983, NR1H3 mRNA ([1]; W12 cells, 100 nM, 48 h): 2.7 fold | Fold increase due to GSK983, OAS1 mRNA ([1]; W12 cells, 100 nM, 48 h): 5.0 fold | Fold increase due to GSK983, OAS2 mRNA ([1]; W12 cells, 100 nM, 48 h): 2.9 fold | Fold increase due to GSK983, OASL mRNA ([1]; W12 cells, 100 nM, 48 h): 10.9 fold | Fold increase due to GSK983, SNAP25 mRNA ([1]; W12 cells, 100 nM, 48 h): 4.7 fold | Fold increase due to GSK983, TLR5 mRNA ([1]; W12 cells, 100 nM, 48 h): 3.1 fold | Fold increase due to GSK983, TNFSF10 mRNA ([1]; W12 cells, 100 nM, 48 h): 8.4 fold | Fold increase due to GSK983, IFI16 mRNA [1, 11]: 1.2 ^b fold | Fold increase due to GSK983, IRF3 mRNA [1, 11]: 1.2 ^b fold | Number of genes of the Pathway Set with significant increases in expression ([1]; W12 cells, at both 10 and 100 nM, 546 genes): 22 genes | Expression of the three interferons (alpha, beta, and gamma), PKR and Mx1 ([1]; data not shown): not induced | Imax, viral DNA by qPCR [2]: 100% | CC50 [3]: 160 µM | Susceptibility of HSV-1 ([4]; at concentrations below 1 μM): not susceptible | Inhibition of HSV-1 infection in Vero cells ([4]; concentration range 1 nM to 100 μM): 50% inhibition in the micromolar range | EC50 ([5]; Homo sapiens, read-out: K, growth, MTS): 0.052 ± 0.003 µM | Imax, Growth, MTS ([5]; T lymphoblast): 51 ± 1% | CC50 at 72 h [6]: 57 µM | EC50 ([7]; Homo sapiens, U-937, 72 h, read-out: K, growth, MTS): 0.026 ± 0.004 µM | Outcome of growth inhibition over time ([7]; U937, 3 days, rate of MTS reduction): cytostasis | Imax, Growth, MTS ([7]; U937, monocyte, 72 h): 55 ± 2% | CC50 at 72 h [8]: 60 µM | EC50 [9]: 0.01 to 0.05 µM
